Measurements collected from several papers.
Compare with care: the assays were run in different laboratories.
Organism: Severe acute respiratory syndrome coronavirus 2
Action: inhibitor

Structure (SMILES)	observed	cells	time	notes	IC50
CCC(CC)COC(=O)[C@H](C)N[P@](=O)(OC[C@H]1O[C@@](C#N)(c2ccc3c(N)ncnn23)[C@H](O)[C@@H]1O)Oc1ccccc1	viral replication	A549-hACE2-TMPRSS2	24 h	–	100 nM
CC(C)C(=O)OC[C@@]1(F)O[C@@H](n2cnc(-c3c[nH]c(=O)[nH]c3=O)c2)[C@H](OC(=O)C(C)C)[C@@H]1OC(=O)C(C)C	viral replication	A549-ACE2	24 h	–	49800 nM
Cc1ccccc1-n1nnnc1Sc1ccc(C(=O)c2ccccc2)cc1[N+](=O)[O-]	viral replication	A549-hACE2-TMPRSS2	24 h	–	25300 nM
Cc1ccc(NC(=O)C2(c3ccc4c(c3)OC(F)(F)O4)CC2)nc1-c1cccc(C(=O)O)c1	viral replication	Caco-2	–	replicon	964 nM
COc1nc(N)ncc1-c1cn([C@@H]2O[C@](F)(CO)[C@@H](O)[C@H]2O)cn1	viral replication	A549-ACE2	24 h	–	> 100000 nM
O=c1[nH]c2ccccc2n1C1CCN(CCCC(c2ccc(F)cc2)c2ccc(F)cc2)CC1	viral replication	Calu-3	–	replicon	4910 nM
Cc1cn2nc([C@@H]3CCCCN3C(=O)c3cc(Cl)ccc3NS(C)(=O)=O)cc2nc1N1CC[C@H](N)C1	viral entry	HeLa-ACE2	–	pseudovirus	320 nM
COc1ncc(-c2cn([C@@H]3O[C@](F)(COC(=O)C(C)C)[C@@H](OC(=O)C(C)C)[C@H]3OC(=O)C(C)C)cn2)c(N)n1	viral replication	A549-ACE2	24 h	–	41900 nM
CCOc1nc2cccc(C(=O)O)c2n1Cc1ccc(-c2ccccc2-c2nnn[nH]2)cc1	viral replication	Caco-2	–	replicon	714 nM
O=C(Nc1ccc([N+](=O)[O-])cc1Cl)c1cc(Cl)ccc1O	viral entry	HeLa-ACE2	–	pseudovirus	1350 nM
